Laboratory results published in ChEMBL document CHEMBL3822382 (Eur J Med Chem, 2016).
The source made the active and inactive calls. The calls are words filed in the database; no cut-off is given here.

Experiments:
[1] = Cell cycle arrest in human HCT116 cells expressing wild type p53 assessed as accumulation at G1 phase at 50 nM after 24 hrs by propidium iodide staining-based flow cytometry (reference value: 56.7%); assay type: functional; details: HCT-116
[2] = Cell cycle arrest in human MCF7/Topo cells assessed as apoptotic index ratio at 100 nM after 24 hrs by propidium iodide staining-based flow cytometry relative to control; assay type: functional
[3] = Cell cycle arrest in human HCT116 cells expressing wild type p53 assessed as apoptotic index ratio at 100 nM after 24 hrs by propidium iodide staining-based flow cytometry relative to control; assay type: functional; details: HCT-116
[4] = test system: 518A2; assay: Effect on microtubule structure in human 518A2 cells at 100 nM incubated for 24 hrs by DAPI staining based immunofluorescence microscopic analysis; assay type: cell-based
In short: (§1)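 518A2 cells (25,000/well) on coverslips treated 24 h with 100 nM. Cells fixed in 4% formaldehyde, permeabilized and blocked (Triton X-100/BSA). Stained with mouse anti-alpha-tubulin (37 °C, 1 h) and AlexaFluor-488 secondary; nuclei counterstained with DAPI (1 µg/mL). Imaged by fluorescence microscopy at 400×.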

[5] = Cell cycle arrest in human HCT116 cells expressing wild type p53 assessed as G2/M index ratio at 100 nM after 24 hrs by propidium iodide staining-based flow cytometry relative to control; assay type: functional; details: HCT-116
[6] = Cell cycle arrest in human HCT116 cells expressing wild type p53 assessed as accumulation at G1 phase at 100 nM after 24 hrs by propidium iodide staining-based flow cytometry (reference value: 56.7%); assay type: functional; details: HCT-116
[7] = Growth inhibition of human 518A2 cells after 24 hrs by MTT assay; assay type: functional, cell-based; details: 518A2, 24 h
In short: (§2)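 Cells seeded at 5000/well (Ea.hy926 10,000/well) and exposed for 24 h to dilution series of 100 µM–5 pM, with DMSO as solvent control. MTT (0.5 mg/mL final) for 2 h. Formazan dissolved in SDS/acetic acid/DMSO and read at 570 nm against a 630 nm background. Viability taken relative to DMSO controls; IC50 from dose–response curves, mean of four independent experiments.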

[8] = Growth inhibition of primary chicken fibroblasts after 48 hrs by MTT assay; assay type: cell-based; details: Gallus gallus, Fibroblast
In short: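 Chicken heart fibroblasts explanted from 10-day-old embryos, seeded at 10,000/well; cardiomyocytes seeded at 20,000/well. Dilution series given for 48 h, DMSO as control. MTT 0.5 mg/mL for 2 h, absorbance at 570/630 nm. Viability versus DMSO controls; IC50 from dose–response curves, mean of three independent experiments.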

[9] = Cell cycle arrest in human HCT116 cells expressing wild type p53 assessed as accumulation at subG1 phase at 100 nM after 24 hrs by propidium iodide staining-based flow cytometry (reference value: 7.1%); assay type: functional; details: HCT-116
[10] = Growth inhibition of human MCF7/Topo cells after 24 hrs by MTT assay; assay type: functional, cell-based; in short: as §2
[11] = test system: Chorioallantoic membrane; assay: Antivascular activity in fertilized white leghorn chicken egg chorioallantoic membrane assessed as disruption of preformed blood vessel at 5 nmol after 12 hrs by stereomicroscopic analysis; assay type: functional, tissue-based; details: Gallus gallus
In short: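 Fertilized white leghorn SPF eggs were incubated to day 5 at 37 °C and 50–60% humidity. A shell window was cut, 6 mm silicon rings were placed on developing CAM vessels, and eggs were incubated another 24 h. Compound (500 μM in PBS; 10 μL = 5 nmol, 20 μL = 10 nmol) or DMSO was pipetted inside the ring. Vessel changes were imaged by stereomicroscope at 0, 12 and 24 h.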

[12] = Cell cycle arrest in human 518A2 cells assessed as G2/M index ratio at 100 nM after 24 hrs by propidium iodide staining-based flow cytometry relative to control; assay type: functional
[13] = Cell cycle arrest in human 518A2 cells assessed as accumulation at G2/M phase at 100 nM after 24 hrs by propidium iodide staining-based flow cytometry (reference value: 26.3%); assay type: functional
[14] = test system: HT-29; assay: Antivascular activity against in combretastatin A-4 resistant human HT-29 cells xenografted in fertilized white leghorn chicken egg chorioallantoic membrane assessed as blood vessel hemorrhage at 5 nmol after 24 hrs by hematoxylin and eosin staining based stereomicroscopic analysis; assay type: functional, cell-based
In short: (§3)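 Pellets of 1 × 10⁶ HT-29 cells in 10 μL of 1:1 matrigel/serum-free RPMI (gelled 30 min, 37 °C) were placed on the CAM of fertilized eggs and left 48 h. Then 100 μL of a 50 μM PBS dilution (5 nmol) was pipetted outside a silicon ring around the pellet; DMSO served as control. After 24 h, stereomicroscopy was done, and micro-xenografts were explanted, formalin-fixed, paraffin-embedded and HE-stained.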

[15] = test system: HT-29; assay: Cell cycle arrest in combretastatin A-4 resistant human HT-29 cells assessed as accumulation at S phase at 100 nM after 24 hrs by propidium iodide staining-based flow cytometry (reference value: 13.7 +/- 0.3%); assay type: functional
In short: (§4)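 HT-29 cells (200,000/well) were treated 24 h with 100 nM indole, 5 μM CA-4 or DMSO. Cells were trypsinized, fixed in 4% formaldehyde (20 min, RT) and permeabilized in 90% ice-cold methanol (30 min). They were immunostained with anti-phospho-histone H3 (Ser10) (5 μg/mL, 37 °C, 1 h) plus an AlexaFluor-488 secondary, then stained with PI/RNase (30 min, 37 °C). Flow cytometry of 10,000 single cells assigned G1/S/G2/M.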

[16] = test system: HT-29; assay: Cell cycle arrest in combretastatin A-4 resistant human HT-29 cells assessed as accumulation at G1 phase at 50 nM after 24 hrs by propidium iodide staining-based flow cytometry (reference value: 68.1 +/- 0.3%); assay type: functional
[17] = test system: HT-29; assay: Antivascular activity against in combretastatin A-4 resistant human HT-29 cells xenografted in fertilized white leghorn chicken egg chorioallantoic membrane assessed as loss of cell to cell interaction at 5 nmol after 24 hrs by hematoxylin and eosin staining based stereomicroscopic analysis; assay type: functional; in short: as §3
[18] = test system: Chorioallantoic membrane; assay: Antivascular activity in fertilized white leghorn chicken egg chorioallantoic membrane assessed as disruption of preformed blood vessel at 2.5 nmol after 12 hrs by stereomicroscopic analysis; assay type: functional, tissue-based; details: Gallus gallus
[19] = test system: HT-29; assay: Cell cycle arrest in combretastatin A-4 resistant human HT-29 cells assessed as accumulation at G2 phase at 100 nM after 24 hrs by propidium iodide staining-based flow cytometry (reference value: 15.6 +/- 0.1%); assay type: functional; in short: as §4
[20] = test system: HT-29; assay: Induction of apoptosis in combretastatin A-4 resistant human HT-29 cells xenografted in fertilized white leghorn chicken egg chorioallantoic membrane at 5 nmol after 24 hrs by hematoxylin and eosin staining based stereomicroscopic analysis; assay type: functional, cell-based
In short: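 Pellets of 1×10^6 HT-29 cells in matrigel/serum-free RPMI placed on the CAM of fertilized eggs for 48 h. Then 5 nmol (100 µL of 50 µM in PBS) applied outside a silicon ring around the pellet; DMSO as control. Imaged by stereomicroscopy after 24 h. Micro-xenografts then explanted, formalin-fixed, paraffin-embedded and HE-stained.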

[21] = test system: 518A2; assay: Induction of microtubule disruption in human 518A2 cells at 100 nM incubated for 24 hrs by DAPI staining based immunofluorescence microscopic analysis; assay type: cell-based; in short: as §1

Structure (SMILES)	Activity [1] [%]	Ratio [2]	Ratio [3]	Ratio [5]	Activity [6] [%]	IC50 [7] [nM]	IC50 [8] [nM]	Activity [9] [%]	IC50 [10] [nM]	also measured
COc1cc(-c2ncn(C)c2-c2ccc3c(c2)c(Cl)cn3C)cc(OC)c1OC	43.6	27.2	26.1	14.8	9.3	65.4	11600	32.4	20.2	Activity [4]: inactive; Activity [11]: Active
COc1cc(-c2ncn(C)c2-c2ccc3c(c2)c(Cl)cn3C)cc(Br)c1OC.Cl	53.9	21.1	19.7	17.9	9	51.9	23000	25.9	18.8	Ratio [12]: 1.5; Activity [13]: 33.9%; Activity [14]: Active; Activity [15]: 8%; Activity [16]: 43.5%; Activity [17]: Active; Activity [18]: Active; Activity [19]: 4.6%; Activity [20]: Active; Activity [21]: Active
